ChEMBL document CHEMBL3124907
Blank lines part the entries; values can stand above or below the compound they belong to.

Key:
[1] = molecular target: T1, 5-hydroxytryptamine receptor 2C (Homo sapiens) (UniProt P28335); test: Inhibition of 5-HT2C receptor (unknown origin) at 10 uM by radioligand binding assay relative to control
T1 sequence (whole entry): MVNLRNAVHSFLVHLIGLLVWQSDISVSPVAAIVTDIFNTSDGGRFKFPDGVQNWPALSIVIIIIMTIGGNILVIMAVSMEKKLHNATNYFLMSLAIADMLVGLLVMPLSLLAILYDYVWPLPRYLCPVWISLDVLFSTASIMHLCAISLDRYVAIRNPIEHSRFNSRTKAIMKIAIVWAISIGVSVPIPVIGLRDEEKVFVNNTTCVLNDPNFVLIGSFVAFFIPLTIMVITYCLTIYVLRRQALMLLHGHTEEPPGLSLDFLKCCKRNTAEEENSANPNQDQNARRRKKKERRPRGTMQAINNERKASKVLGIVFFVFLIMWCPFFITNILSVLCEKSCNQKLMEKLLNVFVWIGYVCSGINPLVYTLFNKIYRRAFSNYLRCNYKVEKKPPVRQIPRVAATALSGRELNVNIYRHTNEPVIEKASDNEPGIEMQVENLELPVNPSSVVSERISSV

[2] = molecular target: 5-hydroxytryptamine receptor 2A (Homo sapiens) (UniProt P28223); test: Inhibition of 5-HT2A receptor (unknown origin) at 10 uM by radioligand binding assay relative to control
Sequence of 5-hydroxytryptamine receptor 2A (Homo sapiens) (P28223 whole entry): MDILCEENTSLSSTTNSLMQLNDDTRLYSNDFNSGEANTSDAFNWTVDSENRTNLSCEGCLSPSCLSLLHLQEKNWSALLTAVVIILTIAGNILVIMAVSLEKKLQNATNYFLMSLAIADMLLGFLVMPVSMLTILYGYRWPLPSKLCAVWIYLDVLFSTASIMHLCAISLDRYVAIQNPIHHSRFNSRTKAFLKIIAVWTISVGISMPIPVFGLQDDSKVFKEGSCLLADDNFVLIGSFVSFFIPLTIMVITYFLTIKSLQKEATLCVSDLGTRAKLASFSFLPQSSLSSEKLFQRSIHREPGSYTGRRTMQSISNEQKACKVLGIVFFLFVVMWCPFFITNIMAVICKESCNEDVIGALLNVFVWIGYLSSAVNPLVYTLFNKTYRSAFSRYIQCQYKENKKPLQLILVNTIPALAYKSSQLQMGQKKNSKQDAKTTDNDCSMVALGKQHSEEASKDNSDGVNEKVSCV

[3] = molecular target: 5-hydroxytryptamine receptor 2B (Homo sapiens) (UniProt P41595); test: Inhibition of 5-HT2B receptor (unknown origin) at 10 uM by radioligand binding assay relative to control
Sequence of 5-hydroxytryptamine receptor 2B (Homo sapiens) (P41595 whole entry): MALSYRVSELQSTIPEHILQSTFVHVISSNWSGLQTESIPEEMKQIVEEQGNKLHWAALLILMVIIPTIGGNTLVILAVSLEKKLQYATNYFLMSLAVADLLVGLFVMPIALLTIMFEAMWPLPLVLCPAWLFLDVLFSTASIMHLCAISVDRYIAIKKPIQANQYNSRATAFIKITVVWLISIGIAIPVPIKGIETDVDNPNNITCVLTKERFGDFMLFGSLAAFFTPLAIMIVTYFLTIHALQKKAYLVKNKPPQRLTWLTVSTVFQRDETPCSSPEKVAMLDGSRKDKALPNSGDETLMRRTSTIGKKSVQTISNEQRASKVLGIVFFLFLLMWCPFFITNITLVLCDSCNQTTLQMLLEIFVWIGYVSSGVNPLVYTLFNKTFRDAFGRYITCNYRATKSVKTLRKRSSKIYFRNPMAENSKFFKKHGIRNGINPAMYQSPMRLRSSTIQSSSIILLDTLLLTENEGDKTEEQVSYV

[4] = molecular target: 5-hydroxytryptamine receptor 1D (Homo sapiens) (UniProt P28221); test: Inhibition of 5-HT1D receptor (unknown origin) at 10 uM by radioligand binding assay relative to control
[5] = molecular target: 5-hydroxytryptamine receptor 1B (Homo sapiens) (UniProt P28222); test: Inhibition of 5-HT1B receptor (unknown origin) at 10 uM by radioligand binding assay relative to control
Sequence of 5-hydroxytryptamine receptor 1B (Homo sapiens) (P28222 whole entry): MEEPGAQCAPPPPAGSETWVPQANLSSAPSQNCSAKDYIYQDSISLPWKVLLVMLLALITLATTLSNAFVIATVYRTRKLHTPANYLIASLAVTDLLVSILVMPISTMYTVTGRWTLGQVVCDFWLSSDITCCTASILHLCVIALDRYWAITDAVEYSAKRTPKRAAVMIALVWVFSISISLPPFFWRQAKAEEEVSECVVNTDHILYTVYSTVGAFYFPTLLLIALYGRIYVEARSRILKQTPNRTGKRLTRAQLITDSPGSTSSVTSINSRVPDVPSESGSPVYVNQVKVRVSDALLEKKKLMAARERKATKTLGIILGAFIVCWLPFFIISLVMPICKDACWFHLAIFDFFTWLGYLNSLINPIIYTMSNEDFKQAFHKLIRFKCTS

[6] = molecular target: D(1B) dopamine receptor (Homo sapiens) (UniProt P21918); test: Inhibition of dopamine D5 receptor (unknown origin) at 10 uM by radioligand binding assay relative to control
Sequence of D(1B) dopamine receptor (Homo sapiens) (P21918 whole entry): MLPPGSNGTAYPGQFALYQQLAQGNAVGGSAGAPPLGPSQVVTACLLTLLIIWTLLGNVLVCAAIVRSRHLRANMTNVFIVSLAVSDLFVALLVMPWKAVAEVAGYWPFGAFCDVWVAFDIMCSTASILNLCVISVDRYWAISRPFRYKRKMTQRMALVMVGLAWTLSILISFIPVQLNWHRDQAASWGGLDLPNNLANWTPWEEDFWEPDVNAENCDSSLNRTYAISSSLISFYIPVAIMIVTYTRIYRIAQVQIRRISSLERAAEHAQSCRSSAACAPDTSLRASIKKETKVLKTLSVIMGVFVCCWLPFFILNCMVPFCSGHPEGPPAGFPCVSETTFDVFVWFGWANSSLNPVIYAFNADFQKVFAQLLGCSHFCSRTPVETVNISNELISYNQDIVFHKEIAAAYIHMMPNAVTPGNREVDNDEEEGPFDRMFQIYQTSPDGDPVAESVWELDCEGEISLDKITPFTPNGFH

Rattus norvegicus = species: Rattus norvegicus; test: Inhibition of benzodiazepine receptor in rat brain at 10 uM by radioligand binding assay relative to control; format: tissue-based
[7] = molecular target: Alpha-2A adrenergic receptor (Homo sapiens) (UniProt P08913); test: Inhibition of alpha2A adrenergic receptor (unknown origin) at 10 uM by radioligand binding assay relative to control
[8] = molecular target: Alpha-1A adrenergic receptor (Homo sapiens) (UniProt P35348); test: Inhibition of alpha1A adrenergic receptor (unknown origin) at 10 uM by radioligand binding assay relative to control
Sequence of Alpha-1A adrenergic receptor (Homo sapiens) (P35348 whole entry): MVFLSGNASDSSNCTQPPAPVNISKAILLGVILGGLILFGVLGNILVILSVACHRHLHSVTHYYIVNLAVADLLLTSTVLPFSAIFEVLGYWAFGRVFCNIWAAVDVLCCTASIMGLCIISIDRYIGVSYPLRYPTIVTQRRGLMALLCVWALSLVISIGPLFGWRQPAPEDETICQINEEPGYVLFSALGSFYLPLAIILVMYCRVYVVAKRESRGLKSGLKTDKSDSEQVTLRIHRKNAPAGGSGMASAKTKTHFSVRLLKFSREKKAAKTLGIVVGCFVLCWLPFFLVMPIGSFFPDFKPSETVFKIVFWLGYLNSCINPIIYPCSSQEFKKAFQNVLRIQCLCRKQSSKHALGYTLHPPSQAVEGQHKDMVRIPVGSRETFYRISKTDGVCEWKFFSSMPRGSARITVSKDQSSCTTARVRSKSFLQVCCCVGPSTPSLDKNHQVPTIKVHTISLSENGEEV

[9] = molecular target: 5-hydroxytryptamine receptor 6 (Homo sapiens) (UniProt P50406); test: Inhibition of 5-HT6 receptor (unknown origin) at 10 uM by radioligand binding assay relative to control
[10] = molecular target: 5-hydroxytryptamine receptor 1A (Homo sapiens) (UniProt P08908); test: Inhibition of 5-HT1A receptor (unknown origin) at 10 uM by radioligand binding assay relative to control
Homo sapiens = species: Homo sapiens; test: Inhibition of sigma-2 receptor (unknown origin) at 10 uM by radioligand binding assay relative to control
[11] = molecular target: Alpha-1B adrenergic receptor (Homo sapiens) (UniProt P35368); test: Inhibition of alpha1B adrenergic receptor (unknown origin) at 10 uM by radioligand binding assay relative to control
Sequence of Alpha-1B adrenergic receptor (Homo sapiens) (P35368 whole entry): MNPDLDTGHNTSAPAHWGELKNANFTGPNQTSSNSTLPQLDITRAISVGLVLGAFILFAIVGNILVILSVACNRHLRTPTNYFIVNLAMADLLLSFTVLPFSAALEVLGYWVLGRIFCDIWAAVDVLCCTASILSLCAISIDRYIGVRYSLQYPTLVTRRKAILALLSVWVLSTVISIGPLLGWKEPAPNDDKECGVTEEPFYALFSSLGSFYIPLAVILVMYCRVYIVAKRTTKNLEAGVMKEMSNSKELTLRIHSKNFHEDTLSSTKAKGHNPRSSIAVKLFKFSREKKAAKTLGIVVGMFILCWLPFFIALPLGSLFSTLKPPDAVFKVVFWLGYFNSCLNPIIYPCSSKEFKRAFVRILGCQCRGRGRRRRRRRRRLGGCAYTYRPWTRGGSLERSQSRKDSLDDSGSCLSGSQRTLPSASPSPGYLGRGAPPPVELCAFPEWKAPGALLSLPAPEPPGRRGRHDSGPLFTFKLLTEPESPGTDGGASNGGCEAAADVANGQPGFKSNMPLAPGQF

[12] = molecular target: Beta-2 adrenergic receptor (Homo sapiens) (UniProt P07550); test: Inhibition of beta-2 adrenergic receptor (unknown origin) at 10 uM by radioligand binding assay relative to control
Sequence of Beta-2 adrenergic receptor (Homo sapiens) (P07550 whole entry, looked up): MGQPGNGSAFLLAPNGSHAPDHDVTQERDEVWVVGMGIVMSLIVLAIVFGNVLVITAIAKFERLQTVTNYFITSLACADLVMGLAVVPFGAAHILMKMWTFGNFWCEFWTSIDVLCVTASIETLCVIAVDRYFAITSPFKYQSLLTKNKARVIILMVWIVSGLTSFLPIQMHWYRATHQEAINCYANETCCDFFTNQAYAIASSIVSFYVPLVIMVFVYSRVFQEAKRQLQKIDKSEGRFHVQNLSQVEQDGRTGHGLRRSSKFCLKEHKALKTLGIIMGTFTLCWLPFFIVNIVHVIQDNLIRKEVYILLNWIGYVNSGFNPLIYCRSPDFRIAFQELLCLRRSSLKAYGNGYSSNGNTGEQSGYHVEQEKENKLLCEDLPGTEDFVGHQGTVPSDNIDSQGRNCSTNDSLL

[13] = molecular target: D(1A) dopamine receptor (Homo sapiens) (UniProt P21728); test: Inhibition of dopamine D1 receptor (unknown origin) at 10 uM by radioligand binding assay relative to control
Sequence of D(1A) dopamine receptor (Homo sapiens) (P21728 whole entry): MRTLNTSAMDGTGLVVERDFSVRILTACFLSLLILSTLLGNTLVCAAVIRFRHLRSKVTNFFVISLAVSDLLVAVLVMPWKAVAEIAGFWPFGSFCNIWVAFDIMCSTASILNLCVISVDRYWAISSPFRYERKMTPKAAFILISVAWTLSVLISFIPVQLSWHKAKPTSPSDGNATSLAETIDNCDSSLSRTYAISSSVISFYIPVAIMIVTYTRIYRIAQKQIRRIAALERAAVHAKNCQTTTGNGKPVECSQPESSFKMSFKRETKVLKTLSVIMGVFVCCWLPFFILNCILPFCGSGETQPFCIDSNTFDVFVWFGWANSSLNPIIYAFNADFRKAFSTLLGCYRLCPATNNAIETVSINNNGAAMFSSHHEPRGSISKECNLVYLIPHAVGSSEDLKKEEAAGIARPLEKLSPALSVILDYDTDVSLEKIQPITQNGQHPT

[14] = molecular target: Glutamate [NMDA] receptor (Homo sapiens) (UniProt Q05586+Q12879+Q13224+O15399+O60391+Q14957+Q8TCU5); test: Inhibition of NMDA receptor (unknown origin) at 10 uM by radioligand binding assay relative to control
[15] = molecular target: Translocator protein (Homo sapiens) (UniProt P30536); test: Inhibition of PBR (unknown origin) at 10 uM by radioligand binding assay relative to control
Sequence of Translocator protein (Homo sapiens) (P30536 whole entry): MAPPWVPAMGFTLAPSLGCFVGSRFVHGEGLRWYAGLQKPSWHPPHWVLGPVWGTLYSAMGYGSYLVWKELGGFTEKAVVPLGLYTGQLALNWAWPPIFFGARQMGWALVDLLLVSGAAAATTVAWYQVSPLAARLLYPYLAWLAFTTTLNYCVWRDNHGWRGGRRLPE

[16] = molecular target: Muscarinic acetylcholine receptor M2 (Homo sapiens) (UniProt P08172); test: Inhibition of muscarinic M2 receptor (unknown origin) at 10 uM by radioligand binding assay relative to control
[17] = molecular target: Alpha-2C adrenergic receptor (Homo sapiens) (UniProt P18825); test: Inhibition of alpha2C adrenergic receptor (unknown origin) at 10 uM by radioligand binding assay relative to control
Sequence of Alpha-2C adrenergic receptor (Homo sapiens) (P18825 whole entry): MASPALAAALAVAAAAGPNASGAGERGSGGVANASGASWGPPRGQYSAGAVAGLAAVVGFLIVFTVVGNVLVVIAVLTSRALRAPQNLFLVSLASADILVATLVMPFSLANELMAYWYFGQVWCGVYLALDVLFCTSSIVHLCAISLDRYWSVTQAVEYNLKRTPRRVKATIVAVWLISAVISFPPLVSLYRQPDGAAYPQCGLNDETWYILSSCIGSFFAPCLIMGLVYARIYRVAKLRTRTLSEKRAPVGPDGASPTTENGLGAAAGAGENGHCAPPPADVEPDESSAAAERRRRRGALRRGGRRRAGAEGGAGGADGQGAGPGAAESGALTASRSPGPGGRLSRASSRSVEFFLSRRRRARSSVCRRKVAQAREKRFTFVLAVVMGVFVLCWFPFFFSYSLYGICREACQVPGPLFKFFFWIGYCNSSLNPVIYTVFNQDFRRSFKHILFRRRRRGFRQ

[18] = molecular target: Sodium-dependent serotonin transporter (Homo sapiens) (UniProt P31645); test: Inhibition of SERT (unknown origin) at 10 uM by radioligand binding assay relative to control
[19] = molecular target: Histamine H1 receptor (Homo sapiens) (UniProt P35367); test: Inhibition of histamine H1 receptor (unknown origin) at 10 uM by radioligand binding assay relative to control
[20] = molecular target: Histamine H3 receptor (Homo sapiens) (UniProt Q9Y5N1); test: Inhibition of histamine H3 receptor (unknown origin) at 10 uM by radioligand binding assay relative to control
Sequence of Histamine H3 receptor (Homo sapiens) (Q9Y5N1 whole entry): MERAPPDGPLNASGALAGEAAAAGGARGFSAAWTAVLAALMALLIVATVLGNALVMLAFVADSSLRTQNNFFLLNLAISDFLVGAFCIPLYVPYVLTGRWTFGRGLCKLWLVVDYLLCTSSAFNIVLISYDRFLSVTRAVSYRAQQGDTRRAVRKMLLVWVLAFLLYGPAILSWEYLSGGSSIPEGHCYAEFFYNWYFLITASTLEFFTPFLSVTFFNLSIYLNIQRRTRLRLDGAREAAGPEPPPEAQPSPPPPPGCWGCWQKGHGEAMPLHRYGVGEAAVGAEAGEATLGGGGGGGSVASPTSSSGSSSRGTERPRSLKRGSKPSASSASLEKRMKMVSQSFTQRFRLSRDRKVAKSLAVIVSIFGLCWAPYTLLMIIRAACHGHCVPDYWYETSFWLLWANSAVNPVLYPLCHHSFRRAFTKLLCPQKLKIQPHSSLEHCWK

[21] = molecular target: 5-hydroxytryptamine receptor 2B (Homo sapiens) (UniProt P41595); test: Agonist activity at 5-HT2B receptor (unknown origin) expressed in Flp-In HEK cells assessed as stimulation of calcium mobilization at 10 uM relative to 5-HT; format: functional, cell-based; details: HEK293
How it was run: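 Agonist-mode calcium mobilization in Flp-In HEK cells expressing 5-HT2B, with test compound at 10 µM. Response expressed as percent of the maximal 5-HT response.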

[22] = molecular target: Muscarinic acetylcholine receptor M5 (Homo sapiens) (UniProt P08912); test: Inhibition of muscarinic M5 receptor (unknown origin) at 10 uM by radioligand binding assay relative to control
[23] = molecular target: Sodium-dependent noradrenaline transporter (Homo sapiens) (UniProt P23975); test: Inhibition of NET (unknown origin) at 10 uM by radioligand binding assay relative to control
[24] = molecular target: 5-hydroxytryptamine receptor 7 (Homo sapiens) (UniProt P34969); test: Inhibition of 5-HT7 receptor (unknown origin) at 10 uM by radioligand binding assay relative to control
[25] = molecular target: 5-hydroxytryptamine receptor 3A (Homo sapiens) (UniProt P46098); test: Inhibition of 5-HT3 receptor (unknown origin) at 10 uM by radioligand binding assay relative to control
[26] = molecular target: Alpha-1D adrenergic receptor (Homo sapiens) (UniProt P25100); test: Inhibition of alpha1D adrenergic receptor (unknown origin) at 10 uM by radioligand binding assay relative to control

Compound: O=c1cc(Cc2cccs2)oc2cccc(O)c12
inhibition [1]: 23.5%
inhibition [2]: -4.5%
inhibition [3]: 31.5%

Compound: O=c1cc(Cc2ccccc2)oc2cccc(O)c12
inhibition [1]: 24.8%
inhibition [2]: 1.4%
inhibition [3]: 30.6%

Compound: O=c1cc(COc2ccccc2)oc2cccc(O)c12
inhibition [1]: 7.8%
inhibition [2]: 0.2%
inhibition [3]: 50%

Compound: O=c1cc(CCCCc2ccccc2)oc2cccc(O)c12
inhibition [1]: 14.7%
inhibition [2]: 5.7%
inhibition [3]: 45.2%

Compound: O=c1cc(CCc2cccs2)oc2cccc(O)c12
inhibition [1]: 19.6%
inhibition [2]: 1.4%
inhibition [3]: 74.8%

The remaining lines, values ahead:

inhibition [1]: 7.9%
inhibition [2]: 5.4%
inhibition [3]: 70.4%
Compound: O=c1cc(CCCc2ccccc2)oc2cccc(O)c12

inhibition [4]: 4.3%
inhibition [5]: 3.7%
inhibition [6]: 0.4%
inhibition (Rattus norvegicus): 0.1%
inhibition [7]: 22.2%
inhibition [8]: 16.9%
inhibition [9]: 5.8%
inhibition [10]: 5.4%
inhibition (Homo sapiens): 36.8%
inhibition [11]: 2.9%
inhibition [12]: 1.4%
inhibition [13]: 24.7%
inhibition [14]: 17.4%
inhibition [15]: 2.8%
inhibition [16]: 1.8%
inhibition [17]: 32.7%
inhibition [18]: 28.9%
inhibition [19]: 13%
inhibition [20]: 15.9%
Activity [21]: 0.6%
inhibition [22]: 19.3%
inhibition [23]: 34.6%
inhibition [24]: 35.9%
inhibition [25]: 61.7%
inhibition [26]: 2.1%
Compound: O=c1cc(CCc2ccccc2)oc2cccc(O)c12
